Test results published in ChEMBL document CHEMBL3259541, “Synthesis and biological evaluation of antimetastatic agents predicated upon dihydromotuporamine C and its carbocyclic derivatives” (J Med Chem, 2014).

Columns and labels:
[1] = system: CHO-MG; assay: Cytotoxicity against polyamine transporter deficient CHO-MG cells assessed as cell growth after 48 hrs incubation by MTS assay in presence of 1 mM aminoguanidine; assay type: ADME, cell-based; conditions: Cricetulus griseus
Outline: (§1)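 CHO and polyamine-transport-deficient CHO-MG* cells pretreated 24 h with 1 mM aminoguanidine, then exposed to compound for 48 h at 37 °C. Triplicate. IC50 taken as 50% growth inhibition. PTS selectivity expressed as the CHO-MG*/CHO IC50 ratio.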

[2] = Cytotoxicity against human L3.6PL cells assessed as inhibition of cell growth after 48 hrs incubation by MTS assay in presence of 250 uM aminoguanidine treated 24 hrs prior compound addition; assay type: functional, cell-based; conditions: for IC50: Homo sapiens, L3.6pl
Outline: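 L3.6pl cells pretreated 24 h with 250 μM aminoguanidine, then incubated with compound for 48 h at 37 °C. Triplicate. IC50 is the concentration giving 50% growth inhibition and IC5 the concentration giving 5% inhibition, both versus untreated control.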

[3] = system: polyamine transporter; assay: Selectivity ratio of IC50 for polyamine transporter deficient CHO-MG cells to IC50 for CHO cells by MTS assay; assay type: ADME, cell-based, Cricetulus griseus; conditions: chinese hamster, polyamine transporter deficient CHO-MG cells and CHO cells; read-out: Ratio IC50; outline: as §1
[4] = system: CHO; assay: Cytotoxicity against CHO cells assessed as cell growth after 48 hrs incubation by MTS assay in presence of 1 mM aminoguanidine; assay type: cell-based; conditions: Cricetulus griseus; outline: as §1
[5] = system: L3.6pl; assay: Antimigratory activity against human L3.6PL cells assessed as cell migration inhibition after 48 hrs incubation by wound healing assay in presence of 250 uM aminoguanidine treated 24 hrs prior compound addition; assay type: functional, cell-based
[6] = Antimigratory activity against human L3.6PL cells assessed as cell migration inhibition at 1 uM after 48 hrs incubation by wound healing assay in presence of 250 uM aminoguanidine treated 24 hrs prior compound addition; assay type: functional
[7] = Antimigratory activity against human L3.6PL cells assessed as cell migration inhibition at 0.6 uM after 48 hrs incubation by wound healing assay in presence of 250 uM aminoguanidine treated 24 hrs prior compound addition; assay type: functional
[8] = Antimigratory activity against human L3.6PL cells assessed as cell migration inhibition at 2 uM after 48 hrs incubation by wound healing assay in presence of 250 uM aminoguanidine treated 24 hrs prior compound addition; assay type: functional

Q: What does the source list for Cl.NCCCCNCCCCNC1CCCCCCCCCCCCCC1?
A: IC50 [1]: 5.18 µM; IC5 [2]: 2 µM; IC50 [2]: 2.8 µM; selectivity ratio [3]: 1; IC50 [4]: 4.53 µM

Q: With Cl.NCCCCNCCCCNCC1CCCCCCCCCCCCCC1 as the molecule, how does the IC50 [1] read?
A: The IC50 was 45.5 µM.

Q: And the IC5 [2]?
A: The IC5 was 40 µM.

Q: And the IC50 [2]?
A: The IC50 was 48.7 µM.

Q: And the inhibition [5]?
A: The inhibition was “Dose-dependent effect”.

Q: And the selectivity ratio [3]?
A: Its selectivity ratio is 1.

Q: What about the IC50 [4] of the same molecule?
A: The IC50 was 47.8 µM.

Q: Which results are given for Cl.NCCCCNCCCCN1CCCCCCCCCCCCCC1?
A: inhibition (INH) [6]: 29.6%; IC50 [1]: 4.67 µM; inhibition (INH) [7]: 16.7%; IC5 [2]: 1 µM; IC50 [2]: 1.8 µM; selectivity ratio [3]: 1; IC50 [4]: 4.38 µM

Q: Which IC50 [1] does the source give for Cl.NCCCNCCCNC1CCCCCCCCCCCCCC1 here?
A: Its IC50 is 5.95 µM.

Q: What about the “inhibition (INH)” value [7] of the same molecule?
A: The value was 19.3%.

Q: What about the IC5 [2] of the same molecule?
A: Its IC5 is 2 µM.

Q: And the IC50 [2]?
A: Its IC50 is 2.8 µM.

Q: And the “inhibition (INH)” value [8]?
A: Its value is 32.9%.

Q: What about the selectivity ratio [3] of the same molecule?
A: Its selectivity ratio is 2.1.

Q: And the IC50 [4]?
A: Its IC50 is 2.84 µM.
